Results on 27 compounds are retold here after ChEMBL document CHEMBL1926683, “Synthesis and anticancer activity of 4β-alkylamidochalcone and 4β-cinnamido linked podophyllotoxins as apoptotic inducing agents” (Eur J Med Chem, 2012).

The IC50 is the point on the concentration scale where inhibition reaches its midpoint. Read a high IC50 as weaker potency.

Molecules are shown by their SMILES.

Assay type in all cases: functional, cell-based
One assay relates to HT-29. The experiment in a line: Anticancer activity against human HT-29 cells after 48 hrs by MTT assay. The following applies: HT-29, 48 h. In short, it runs like this: (§1)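 MTT assay. Cells seeded at 1 × 10⁴/well in DMEM with 10% FBS and held 24 h at 37 °C in CO₂. Compounds were diluted in culture medium and added alongside vehicle controls, then incubated 48 h. MTT (5 mg/ml stock) was added for 4 h. Supernatant was removed, formazan dissolved in DMSO, and absorbance read at 540 nm.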

In another assay the test system is A-375. The experiment in a line: Anticancer activity against human A375 cells after 48 hrs by MTT assay. To be noted: A-375, 48 h. A digest of the protocol:
as §1

The next assay deals with A549. The experiment in a line: Anticancer activity against human A549 cells after 48 hrs by MTT assay. The following applies: A549, 48 h. A digest of the protocol:
as §1
On the technique in general: Tetrazolium assays rely on reduction of a dye to a coloured formazan, in cell work by metabolically active cells.

For a further assay, the system named is ACHN. Description: Anticancer activity against human ACHN cells after 48 hrs by MTT assay. A digest of the protocol:
as §1

Another assay deals with MCF7. The experiment in a line: Anticancer activity against human MCF7 cells after 48 hrs by MTT assay. To be noted: MCF7, 48 h. In short, it runs like this:
as §1

Turning to `COc1cc([C@@H]2c3cc4c(cc3[C@@H](NC(=O)/C=C/c3ccc(Br)cc3)[C@H]3COC(=O)[C@H]23)OCO4)cc(OC)c1OC`, the IC50 in the assay on HT-29 was 19.2 µM; in the assay on A-375, 17.8 µM; with A549, 9.5 µM; in the assay on ACHN, 14.3 µM; with MCF7 it was 11.2 µM.
For `COc1cccc(C(=O)/C=C/c2ccc(OCCCCCC(=O)N[C@@H]3c4cc5c(cc4[C@@H](c4cc(OC)c(OC)c(OC)c4)[C@H]4C(=O)OC[C@@H]43)OCO5)c(OC)c2)c1`, the IC50 with HT-29 stood at 11.9 µM; in the assay on A-375, 20.1 µM; in the assay with A549, 14.4 µM; with ACHN, 13.7 µM; with MCF7, 17.5 µM.
With `COc1cc(/C=C/C(=O)c2cc(OC)c(OC)c(OC)c2)ccc1OCCCCCC(=O)N[C@@H]1c2cc3c(cc2[C@@H](c2cc(OC)c(OC)c(OC)c2)[C@H]2C(=O)OC[C@@H]21)OCO3`, the IC50 with HT-29 turned out to be 12.1 µM; with A-375, 9.8 µM; with A549 it was 13.6 µM; with ACHN, 19.5 µM; in the assay with MCF7 it was 10.2 µM.
Regarding `O=C(O)/C=C/c1ccccc1` [CINNAMIC ACID], the IC50 was 114 µM with HT-29; 64 µM with A-375; 87 µM in the assay on A549; 91 µM in the assay on ACHN; 108 µM with MCF7.
Turning to `COc1ccc(/C=C/C(=O)N[C@@H]2c3cc4c(cc3[C@@H](c3cc(OC)c(OC)c(OC)c3)[C@H]3C(=O)OC[C@@H]32)OCO4)cc1`, the IC50 in the assay with HT-29 worked out at 17.6 µM; in the assay with A-375, 19.1 µM; with A549 it was 7.7 µM; in the assay on ACHN it was 17.8 µM; in the assay on MCF7, 15.7 µM.
On the same counts, the results for `COc1cc([C@@H]2c3cc4c(cc3[C@@H](NC(=O)/C=C/c3ccc([N+](=O)[O-])cc3)[C@H]3COC(=O)[C@H]23)OCO4)cc(OC)c1OC` are 18.1 µM, 14.5 µM, 8.2 µM, 12.8 µM and 10.1 µM.
Consider `COc1cc(/C=C/C(=O)c2cc(OC)c(OC)c(OC)c2)ccc1OCC(=O)N[C@@H]1c2cc3c(cc2[C@@H](c2cc(OC)c(OC)c(OC)c2)[C@H]2C(=O)OC[C@@H]21)OCO3`, for which the IC50 was 9.54 µM in the assay with HT-29; 7.8 µM in the assay with A-375; 10.7 µM in the assay on A549; 8.51 µM with ACHN; 14.9 µM with MCF7.
On to `COc1ccc(C(=O)/C=C/c2ccc(OCC(=O)N[C@@H]3c4cc5c(cc4[C@@H](c4cc(OC)c(OC)c(OC)c4)[C@H]4C(=O)OC[C@@H]43)OCO5)c(OC)c2)cc1`, for which the IC50 came to 16.9 µM in the assay with HT-29; 9.3 µM with A-375; 8.3 µM in the assay with A549; 16.1 µM with ACHN; 16.2 µM with MCF7.
With `COc1ccc(/C=C/C(=O)c2cc(OC)c(OC)c(OC)c2)cc1OCC(=O)N[C@@H]1c2cc3c(cc2[C@@H](c2cc(OC)c(OC)c(OC)c2)[C@H]2C(=O)OC[C@@H]21)OCO3`, the IC50 was determined as 5.98 µM in the assay with HT-29; 11.5 µM with A-375; 11.7 µM in the assay on A549; 11.1 µM in the assay with ACHN; 15.4 µM in the assay with MCF7.
In the case of `COc1cc(/C=C/C(=O)c2cccc([N+](=O)[O-])c2)ccc1OCC(=O)N[C@@H]1c2cc3c(cc2[C@@H](c2cc(OC)c(OC)c(OC)c2)[C@H]2C(=O)OC[C@@H]21)OCO3`, the IC50 came to 8.41 µM in the assay on HT-29; 5.3 µM in the assay with A-375; 9 µM in the assay on A549; 13.2 µM in the assay with ACHN; 6.7 µM in the assay on MCF7.
As for `COc1cc([C@@H]2c3cc4c(cc3[C@@H](NC(=O)/C=C/c3ccc(Cl)c(Cl)c3)[C@H]3COC(=O)[C@H]23)OCO4)cc(OC)c1OC`, the IC50 stood at 21 µM in the assay on HT-29; 13.2 µM in the assay on A-375; 8.4 µM with A549; 17.7 µM with ACHN; 20.1 µM in the assay with MCF7.
With `COc1cccc(C(=O)/C=C/c2ccc(OCC(=O)N[C@@H]3c4cc5c(cc4[C@@H](c4cc(OC)c(OC)c(OC)c4)[C@H]4C(=O)OC[C@@H]43)OCO5)c(OC)c2)c1`, the IC50 in the assay on HT-29 came out at 8.1 µM; with A-375 it was 13.8 µM; in the assay with A549 it was 9.1 µM; in the assay on ACHN, 13.8 µM; with MCF7, 21.8 µM.
For the compound `COc1cc(C(=O)/C=C/c2ccc(OCCCCCC(=O)N[C@@H]3c4cc5c(cc4[C@@H](c4cc(OC)c(OC)c(OC)c4)[C@H]4C(=O)OC[C@@H]43)OCO5)cc2)cc(OC)c1OC`, the IC50 amounted to 15.3 µM with HT-29; 18.4 µM in the assay on A-375; 21.5 µM in the assay on A549; 16.5 µM in the assay on ACHN; 24.8 µM with MCF7.
For the compound `COc1cc(C(=O)/C=C/c2cccc(OCCCCCC(=O)N[C@@H]3c4cc5c(cc4[C@@H](c4cc(OC)c(OC)c(OC)c4)[C@H]4C(=O)OC[C@@H]43)OCO5)c2)cc(OC)c1OC`, the IC50 was 21.1 µM with HT-29; 11.5 µM with A-375; 14.7 µM with A549; 20.8 µM in the assay on ACHN; 8.3 µM in the assay on MCF7.
For the compound `COc1cc(/C=C/C(=O)c2ccc(F)cc2)ccc1OCCCCCC(=O)N[C@@H]1c2cc3c(cc2[C@@H](c2cc(OC)c(OC)c(OC)c2)[C@H]2C(=O)OC[C@@H]21)OCO3`, the IC50 in the assay with HT-29 amounted to 11.7 µM; in the assay on A-375, 11.4 µM; with A549 it was 5.9 µM; in the assay on ACHN, 9.3 µM; in the assay on MCF7 it was 15.8 µM.
Turning to `COc1cc([C@@H]2c3cc4c(cc3[C@H](O)[C@H]3COC(=O)[C@H]23)OCO4)cc(OC)c1OC` [PODOFILOX], the IC50 in the assay with HT-29 worked out at 0.78 µM; in the assay on A-375, 2.62 µM; in the assay on A549, 3.75 µM; in the assay on ACHN, 2.12 µM; in the assay on MCF7 it was 1.18 µM.
On to `COc1cc(/C=C/C(=O)c2ccc(F)cc2)ccc1OCC(=O)N[C@@H]1c2cc3c(cc2[C@@H](c2cc(OC)c(OC)c(OC)c2)[C@H]2C(=O)OC[C@@H]21)OCO3`, for which the IC50 in the assay with HT-29 stood at 21.6 µM; with A-375 it was 12.2 µM; in the assay with A549, 26.4 µM; in the assay on ACHN, 26.7 µM; in the assay on MCF7 it was 19.1 µM.
Take `COc1cc(/C=C/C(=O)c2cccc([N+](=O)[O-])c2)ccc1OCCCCCC(=O)N[C@@H]1c2cc3c(cc2[C@@H](c2cc(OC)c(OC)c(OC)c2)[C@H]2C(=O)OC[C@@H]21)OCO3`: the IC50 was 8.75 µM in the assay with HT-29; 10.8 µM with A-375; 10.7 µM in the assay on A549; 11.9 µM in the assay with ACHN; 18.1 µM with MCF7.
Turning to `COc1ccc(/C=C/C(=O)c2cc(OC)c(OC)c(OC)c2)cc1OCCCCCC(=O)N[C@@H]1c2cc3c(cc2[C@@H](c2cc(OC)c(OC)c(OC)c2)[C@H]2C(=O)OC[C@@H]21)OCO3`, the IC50 in the assay on HT-29 stood at 6.47 µM; in the assay on A-375, 10.3 µM; with A549, 16.7 µM; in the assay with ACHN, 13.4 µM; in the assay with MCF7 it was 12.6 µM.
For the compound `COc1cc(/C=C/C(=O)N[C@@H]2c3cc4c(cc3[C@@H](c3cc(OC)c(OC)c(OC)c3)[C@H]3C(=O)OC[C@@H]32)OCO4)cc(OC)c1OC`, the IC50 came to 8.34 µM in the assay with HT-29; 14 µM in the assay on A-375; 7.9 µM in the assay on A549; 13.1 µM in the assay with ACHN; 17.7 µM in the assay on MCF7.
Consider `COc1cc(/C=C/C(=O)c2c(C)nc3ccccc3c2C)ccc1OCCCCCC(=O)N[C@@H]1c2cc3c(cc2[C@@H](c2cc(OC)c(OC)c(OC)c2)[C@H]2C(=O)OC[C@@H]21)OCO3`, for which the IC50 in the assay with HT-29 is 11.8 µM; in the assay on A-375, 10.3 µM; with A549 it was 10.6 µM; in the assay on ACHN, 10.7 µM; with MCF7 it was 8.6 µM.
For `COc1cc([C@@H]2c3cc4c(cc3[C@@H](NC(=O)/C=C/c3ccc(Cl)cc3)[C@H]3COC(=O)[C@H]23)OCO4)cc(OC)c1OC`, the IC50 is 11.4 µM in the assay with HT-29; 5.7 µM in the assay with A-375; 8.8 µM with A549; 7.54 µM in the assay on ACHN; 13.7 µM in the assay with MCF7.
`O=C(O)/C=C/c1ccc(C(F)(F)F)cc1`: the IC50 was 75 µM in the assay on HT-29; 91 µM in the assay on A-375; 56 µM with A549; 128 µM in the assay on ACHN; 142 µM in the assay on MCF7.
Take `COc1cc(/C=C/C(=O)c2c(C)nc3ccccc3c2C)ccc1OCC(=O)N[C@@H]1c2cc3c(cc2[C@@H](c2cc(OC)c(OC)c(OC)c2)[C@H]2C(=O)OC[C@@H]21)OCO3`: the IC50 with HT-29 was determined as 12.3 µM; with A-375, 14.5 µM; in the assay with A549, 15.4 µM; with ACHN, 10.8 µM; in the assay on MCF7, 13.8 µM.
`COc1cc(C(=O)/C=C/c2ccc(OCC(=O)N[C@@H]3c4cc5c(cc4[C@@H](c4cc(OC)c(OC)c(OC)c4)[C@H]4C(=O)OC[C@@H]43)OCO5)cc2)cc(OC)c1OC`: the IC50 in the assay on HT-29 is 12.4 µM; with A-375, 25.8 µM; with A549, 19.1 µM; in the assay with ACHN it was 10.2 µM; in the assay with MCF7 it was 24.2 µM.
Turning to `COc1cccc2c1C(=O)c1c(O)c3c(c(O)c1C2=O)C[C@@](O)(C(=O)CO)C[C@@H]3O[C@H]1C[C@H](N)[C@H](O)[C@H](C)O1` [DOXORUBICIN], the IC50 amounted to 1.06 µM with HT-29; 5.51 µM in the assay with A-375; 2.18 µM in the assay with A549; 0.79 µM in the assay on ACHN; 2.02 µM with MCF7.
For `COc1cc(/C=C/C(=O)c2c(C)nc3ccccc3c2-c2ccccc2)ccc1OCC(=O)N[C@@H]1c2cc3c(cc2[C@@H](c2cc(OC)c(OC)c(OC)c2)[C@H]2C(=O)OC[C@@H]21)OCO3` the same measures were 7.75 µM, 7.7 µM, 13.4 µM, 15.7 µM and 11.2 µM.
